# Measured values from ChEMBL document CHEMBL1212742 (2010).
# What was measured:
# Type in all cases: functional
# [1] = test system: Mycobacterium tuberculosis; assay: Antimicrobial activity against wild type Mycobacterium tuberculosis 16C10 after 4 weeks by 7H agar proportion method
# How it was run: (§1)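 EMB MIC by 7H10 agar proportion for clones selected from M. tuberculosis strain 210. About 10^9 cells from liquid culture (OD600 ~1.5, resuspended in 7H9) were plated on 7H10 with EMB at 8, 16 or 32 µg/ml final, incubated 37°C for 4 weeks. Colonies were subcultured in EMB-free 7H9 before testing, and embCAB was genotyped.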
# [2] = test system: Mycobacterium tuberculosis; assay: Antimicrobial activity against wild type Mycobacterium tuberculosis 210 after 4 weeks by 7H agar proportion method
# How it was run: (§2)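 Parental M. tuberculosis strain 210 with no EMB exposure. EMB MIC determined in parallel by 7H10 agar proportion and radiometric Bactec 460TB.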
# [3] = test system: Mycobacterium tuberculosis; assay: Antimicrobial activity against wild type Mycobacterium tuberculosis 16C12 after 4 weeks by 7H agar proportion method; how it was run: as §1
# [4] = test system: Mycobacterium tuberculosis; assay: Antimicrobial activity against wild type Mycobacterium tuberculosis 16C12 assessed as inhibition of growth after 4 weeks by Bactec 460TB method; settings: 16C12, 672 h
# How it was run: (§3)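 EMB MIC by radiometric Bactec 460TB liquid method for clones from strain 210. The clones were selected on 7H10 containing 8, 16 or 32 µg/ml EMB final (~10^9 cells plated, 37°C, 4 weeks), then subcultured in 7H9 without EMB before MIC testing. embCAB was genotyped.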
# [5] = test system: Mycobacterium tuberculosis; assay: Antimicrobial activity against wild type Mycobacterium tuberculosis 210 after 4 weeks by Bactec 460TB method; settings: Mycobacterium tuberculosis, 210, 672 h; how it was run: as §2
# [6] = test system: Mycobacterium tuberculosis; assay: Antimicrobial activity against wild type Mycobacterium tuberculosis 8C6 after 4 weeks by 7H agar proportion method; how it was run: as §1
# [7] = test system: Mycobacterium tuberculosis; assay: Antimicrobial activity against wild type Mycobacterium tuberculosis 8C1 after 4 weeks by 7H agar proportion method; how it was run: as §1
# [8] = test system: Mycobacterium tuberculosis; assay: Antimicrobial activity against wild type Mycobacterium tuberculosis 8C2 after 4 weeks by Bactec 460TB method; settings: 8C2, 672 h; how it was run: as §3
# [9] = test system: Mycobacterium tuberculosis; assay: Antimicrobial activity against wild type Mycobacterium tuberculosis NJT210CGG-CAG after 4 weeks; settings: 672 h
# How it was run: (§4)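 Isogenic embB mutants made by allelic exchange in strain 210. PCR-built fragments carried the codon of interest; double-crossover colonies were screened by molecular beacon assay and confirmed by direct embB sequencing. MICs of EMB, INH and RIF were determined by radiometric Bactec 460TB and 7H10 agar proportion, alongside parent 210.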
# [10] = test system: Mycobacterium tuberculosis; assay: Antimicrobial activity against wild type Mycobacterium tuberculosis 8C3 after 4 weeks by Bactec 460TB method; settings: 8C3, 672 h
# [11] = test system: Mycobacterium tuberculosis; assay: Antimicrobial activity against wild type Mycobacterium tuberculosis 8C6 after 4 weeks by Bactec 460TB method; settings: 8C6, 672 h
# [12] = test system: Mycobacterium tuberculosis; assay: Antimicrobial activity against wild type Mycobacterium tuberculosis 16C10 after 4 weeks by Bactec 460TB method; settings: 16C10, 672 h; how it was run: as §3
# [13] = test system: Mycobacterium tuberculosis; assay: Antimicrobial activity against wild type Mycobacterium tuberculosis 8C2 after 4 weeks by 7H agar proportion method; how it was run: as §1
# [14] = test system: Mycobacterium tuberculosis; assay: Antimicrobial activity against wild type Mycobacterium tuberculosis 210 after 4 weeks; settings: Mycobacterium tuberculosis, 210, 672 h; how it was run: as §4
# [15] = test system: Mycobacterium tuberculosis; assay: Antimicrobial activity against wild type Mycobacterium tuberculosis 8C1 after 4 weeks by Bactec 460TB method; settings: 8C1, 672 h; how it was run: as §3
SMILES,MIC [1],MIC [2],MIC [3],MIC [4],MIC [5],MIC [6],MIC [7],MIC [8],MIC [9],MIC [10],MIC [11],MIC [12],MIC [13],MIC [14],MIC [15]
CC[C@@H](CO)NCCN[C@@H](CC)CO [ETHAMBUTOL],6 µg/mL,2 µg/mL,8 µg/mL,3 µg/mL,2 µg/mL,4 µg/mL,6 µg/mL,4 µg/mL,2 µg/mL,4 µg/mL,2 µg/mL,2 µg/mL,8 µg/mL,2 µg/mL,2 µg/mL
NNC(=O)c1ccncc1 [ISONIAZID],–,–,–,–,–,–,–,–,0.05 µg/mL,–,–,–,–,0.05 µg/mL,–
CO[C@H]1/C=C/O[C@@]2(C)Oc3c(C)c(O)c4c(O)c(c(/C=N/N5CCN(C)CC5)c(O)c4c3C2=O)NC(=O)/C(C)=C\C=C\[C@H](C)[C@H](O)[C@@H](C)[C@@H](O)[C@@H](C)[C@H](OC(C)=O)[C@@H]1C [RIFAMPIN],–,–,–,–,–,–,–,–,0.05 µg/mL,–,–,–,–,0.05 µg/mL,–
